According to ChEMBL document CHEMBL1150633, “In vitro cytotoxic activity of phenanthroindolizidine alkaloids from Cynanchum vincetoxicum and Tylophora tanakae against drug-sensitive and multidrug-resistant cancer cells” (J Nat Prod, 2002):

Assays:
[1] = Cytotoxicity against multidrug-resistant human KBV1 cells by MTS/PMS assay; type: functional, cell-based; details: KB-V1
Summary of the method: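 Mycoplasma-free KB-V1 carcinoma cells, selected from KB-3-1 for vinblastine resistance and obtained from the NCI Laboratory of Cell Biology. They show a full multidrug-resistance phenotype including P-170 glycoprotein efflux pump expression. Cytotoxicity expressed as IC50.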

[2] = Cytotoxicity against drug-sensitive human KB-3-1 cells by MTS/PMS assay
[3] = Resistance index, ratio for IC50 for multidrug-resistant human KBV1 cells to IC50 for drug-sensitive human KB-3-1 cells

SMILES	IC50 [1] [nM]	IC50 [2] [nM]	Ratio IC50 [3]
COc1cc2c(cc1O)c1c(c3cc(OC)c(OC)cc32)C[C@H]2CCCN2C1	17	15	
CC[C@]1(O)C[C@@H]2CN(CCc3c([nH]c4ccccc34)[C@@](C(=O)OC)(c3cc4c(cc3OC)N(C)[C@H]3[C@@](O)(C(=O)OC)[C@H](OC(C)=O)[C@]5(CC)C=CCN6CC[C@]43[C@@H]65)C2)C1 [VINBLASTINE]			210
COC(=O)c1ccccc1-c1c2ccc(=N)cc-2oc2cc(N)ccc12.Cl [RHODAMINE123]	> 500000	2200	>225
COc1ccc(C2=C(c3ccc(O)cc3)CN3CCC[C@@H]3C2)cc1OC	425	403	
COc1cc2c3c(c4ccc(OC)c(OC)c4c2cc1OC)C[C@@H]1CCCN1C3	54	43	
COc1ccc(C2=C(c3ccc(OC)c(OC)c3)C[C@H]3CCCN3C2)cc1	2440	2630	
COc1cc2c3c(c4ccc(O)cc4c2cc1OC)CN1CCC[C@@H]1C3	10	7	
COc1cc2c3c(c4cc(OC)c(OC)cc4c2cc1OC)CN1CCC[C@@H]1C3 [TYLOPHORINE]	173	214	
COc1ccc2c3c(c4cc(OC)c(OC)cc4c2c1)C[C@H]1CCCN1C3 [(-)-ANTOFINE]	14	16	
